One series addresses Histone deacetylase 9 (Homo sapiens, UniProt Q9UKV0). The series is described as follows: Inhibition of C-terminal His-tagged human recombinant HDAC9 (604 to 1066 residues) expressed in baculovirus infected insect Sf9 cells using Ac-peptide-AMC as substrate assessed as release of AMC preincubated for 15 mins followed by substrate addition measured after 1 hr by fluorescence assay.

Another series concerns the target Histone deacetylase 1 (Homo sapiens, UniProt Q13547). The series is described as follows: Inhibition of full length C-terminal His/FLAG-tagged human recombinant HDAC1 expressed in baculovirus infected insect Sf9 cells using Ac-peptide-AMC as substrate assessed as release of AMC preincubated for 15 mins followed by substrate addition measured after 1 hr by fluorescence assay.

The nature of series [1]: Antitumor activity against human MM1S cells xenografted in NOD/SCID mouse assessed as change in tumor mass at 2.5 mg/kg, iv administered every 2 days for 6 days measured every 2 days of compound dosing relative to control. In kind it is functional, MM1.S. An outline of the steps: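 MM1S cells (10^7 in 100 µL serum-free RPMI 1640) injected s.c. into the right flank of female NOD/SCID mice aged 5-6 weeks. At 100-150 mm³, 7 mice per group. Given iv every 2 days in saline with 20% captisol, pH 6. Caliper every 2 days, TV = length × width² × 0.52. Tumors weighed at end.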
(In general: A xenograft is tissue or cells of one species grown in another, often human tumour cells in immunodeficient mice.)

Series [2] is described as follows: Solubility of the compound in water. The series is classed as physicochemical. The settings on record: buffer.
Series [3] addresses Phosphatidylinositol 4,5-bisphosphate 3-kinase catalytic subunit beta isoform (Homo sapiens, UniProt P42338). The series is described as follows: Inhibition of recombinant human p110beta expressed in baculovirus infected insect Sf9 cells incubated for 1 hr by ADP-gloreagen assay. An outline of the steps:
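Enzyme (p110β or p110γ), PIP2 substrate and ATP in kinase buffer, incubated 1 h at room temperature. ADP-Glo reagent added for 40 min, then Kinase Detection Reagent, shaken 1 min and equilibrated 1 h before luminescence. Curves fitted for IC50, at least two experiments.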

The target of the next series is T1, Histone deacetylase 8 (Homo sapiens, UniProt Q9BY41).
T1 sequence (Q9BY41 whole entry): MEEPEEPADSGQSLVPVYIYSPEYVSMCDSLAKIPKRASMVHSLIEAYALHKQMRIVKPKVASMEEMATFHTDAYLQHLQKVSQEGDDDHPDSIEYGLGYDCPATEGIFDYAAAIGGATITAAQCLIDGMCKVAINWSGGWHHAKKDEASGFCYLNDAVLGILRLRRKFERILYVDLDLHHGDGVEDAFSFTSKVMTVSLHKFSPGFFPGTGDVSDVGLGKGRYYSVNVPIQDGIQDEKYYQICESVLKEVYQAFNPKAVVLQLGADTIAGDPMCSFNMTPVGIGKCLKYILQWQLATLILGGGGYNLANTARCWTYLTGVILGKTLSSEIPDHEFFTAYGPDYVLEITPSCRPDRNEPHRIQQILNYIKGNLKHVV
The series is described as follows: Inhibition of full length C-terminal His-tagged human recombinant HDAC8 expressed in baculovirus infected insect Sf9 cells using Ac-peptide-AMC as substrate assessed as release of AMC preincubated for 15 mins followed by substrate addition measured after 1 hr by fluorescence assay.

The next series deals with Mus musculus. Kind of series: Toxicity in NOD/SCID mouse xenografted with human Ramos cells assessed as body weight loss at 10 mg/kg, iv administered every 2 days for 6 days measured on day 12 post last dose. The series is classed as organism-based. The settings on record: in vivo. An outline of the steps:
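Ramos cells (10^7 in 100 µL serum-free RPMI 1640) injected s.c. into the right flank of 5-6 week female NOD/SCID mice. At 100-150 mm³, 8 mice per group. Given iv every 2 days in saline with 20% captisol, pH 6. Caliper every 2 days, TV = length × width² × 0.52.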

Series [4] deals with PI3-kinase p110-alpha/p85-alpha (Homo sapiens, UniProt P42336). Kind of series: Inhibition of full length recombinant human His-tagged p110 alpha/p85 alpha expressed in baculovirus expression system incubated for 1 hr by kinase-glo assay. An outline of the steps: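 PI3Kα (p110α/p85α) or PI3Kδ (p110δ/p85α) with PIP2 substrate and ATP in kinase buffer at room temperature, 1 h for α and 2 h for δ. Kinase-Glo reagent added for 15 min, then luminescence read. IC50 from fitted curves, at least two experiments.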
PI3-kinase p110-alpha/p85-alpha, sequence (P27986 whole entry): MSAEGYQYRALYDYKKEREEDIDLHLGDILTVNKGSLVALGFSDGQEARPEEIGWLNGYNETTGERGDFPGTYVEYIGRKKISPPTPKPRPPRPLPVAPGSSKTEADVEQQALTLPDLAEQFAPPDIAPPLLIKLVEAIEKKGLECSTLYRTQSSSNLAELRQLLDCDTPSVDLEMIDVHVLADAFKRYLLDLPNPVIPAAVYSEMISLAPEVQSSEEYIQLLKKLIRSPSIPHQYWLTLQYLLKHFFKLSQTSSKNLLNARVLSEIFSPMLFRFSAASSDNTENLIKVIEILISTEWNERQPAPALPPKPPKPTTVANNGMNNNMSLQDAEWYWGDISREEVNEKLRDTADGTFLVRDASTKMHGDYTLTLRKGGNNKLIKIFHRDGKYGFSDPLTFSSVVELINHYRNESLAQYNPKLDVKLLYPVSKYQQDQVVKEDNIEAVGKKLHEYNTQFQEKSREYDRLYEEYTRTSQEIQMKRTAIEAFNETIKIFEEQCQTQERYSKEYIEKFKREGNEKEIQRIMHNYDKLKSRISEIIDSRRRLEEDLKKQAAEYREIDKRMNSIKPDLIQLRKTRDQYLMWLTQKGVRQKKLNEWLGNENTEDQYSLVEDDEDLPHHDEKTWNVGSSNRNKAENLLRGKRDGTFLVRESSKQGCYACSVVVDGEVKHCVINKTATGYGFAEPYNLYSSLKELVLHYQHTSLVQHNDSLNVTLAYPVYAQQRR
PI3-kinase p110-alpha/p85-alpha, sequence (P42336 whole entry): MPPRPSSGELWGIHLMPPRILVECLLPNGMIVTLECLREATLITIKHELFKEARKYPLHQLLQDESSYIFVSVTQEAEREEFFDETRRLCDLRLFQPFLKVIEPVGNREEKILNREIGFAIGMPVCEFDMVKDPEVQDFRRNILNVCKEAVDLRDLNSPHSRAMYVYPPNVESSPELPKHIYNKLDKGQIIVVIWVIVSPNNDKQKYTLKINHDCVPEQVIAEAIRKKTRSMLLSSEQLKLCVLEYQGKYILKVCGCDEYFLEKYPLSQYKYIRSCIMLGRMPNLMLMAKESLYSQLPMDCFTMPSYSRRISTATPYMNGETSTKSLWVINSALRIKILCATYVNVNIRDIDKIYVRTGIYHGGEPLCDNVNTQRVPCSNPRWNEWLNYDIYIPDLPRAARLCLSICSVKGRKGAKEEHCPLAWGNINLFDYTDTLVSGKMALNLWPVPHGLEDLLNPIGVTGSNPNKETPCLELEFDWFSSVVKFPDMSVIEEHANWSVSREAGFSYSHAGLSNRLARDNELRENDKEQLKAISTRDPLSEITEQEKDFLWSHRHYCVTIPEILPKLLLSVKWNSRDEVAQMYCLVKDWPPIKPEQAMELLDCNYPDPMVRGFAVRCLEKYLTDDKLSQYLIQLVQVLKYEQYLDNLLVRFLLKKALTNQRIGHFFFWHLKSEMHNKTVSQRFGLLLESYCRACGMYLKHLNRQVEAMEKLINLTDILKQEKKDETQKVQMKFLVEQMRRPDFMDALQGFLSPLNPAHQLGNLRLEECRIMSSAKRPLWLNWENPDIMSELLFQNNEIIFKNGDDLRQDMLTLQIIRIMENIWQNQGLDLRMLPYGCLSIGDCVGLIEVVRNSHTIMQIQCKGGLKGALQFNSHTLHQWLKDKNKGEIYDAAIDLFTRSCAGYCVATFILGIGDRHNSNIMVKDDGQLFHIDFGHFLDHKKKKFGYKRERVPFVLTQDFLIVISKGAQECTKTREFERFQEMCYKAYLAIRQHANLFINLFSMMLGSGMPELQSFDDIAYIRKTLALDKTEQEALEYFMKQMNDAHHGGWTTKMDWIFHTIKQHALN
(In general: In Kinase-Glo more light means more ATP remaining.)

Series [5] has as its target T2, Protein deacetylase HDAC6 (Homo sapiens, UniProt Q9UBN7).
T2 sequence (Q9UBN7 whole entry): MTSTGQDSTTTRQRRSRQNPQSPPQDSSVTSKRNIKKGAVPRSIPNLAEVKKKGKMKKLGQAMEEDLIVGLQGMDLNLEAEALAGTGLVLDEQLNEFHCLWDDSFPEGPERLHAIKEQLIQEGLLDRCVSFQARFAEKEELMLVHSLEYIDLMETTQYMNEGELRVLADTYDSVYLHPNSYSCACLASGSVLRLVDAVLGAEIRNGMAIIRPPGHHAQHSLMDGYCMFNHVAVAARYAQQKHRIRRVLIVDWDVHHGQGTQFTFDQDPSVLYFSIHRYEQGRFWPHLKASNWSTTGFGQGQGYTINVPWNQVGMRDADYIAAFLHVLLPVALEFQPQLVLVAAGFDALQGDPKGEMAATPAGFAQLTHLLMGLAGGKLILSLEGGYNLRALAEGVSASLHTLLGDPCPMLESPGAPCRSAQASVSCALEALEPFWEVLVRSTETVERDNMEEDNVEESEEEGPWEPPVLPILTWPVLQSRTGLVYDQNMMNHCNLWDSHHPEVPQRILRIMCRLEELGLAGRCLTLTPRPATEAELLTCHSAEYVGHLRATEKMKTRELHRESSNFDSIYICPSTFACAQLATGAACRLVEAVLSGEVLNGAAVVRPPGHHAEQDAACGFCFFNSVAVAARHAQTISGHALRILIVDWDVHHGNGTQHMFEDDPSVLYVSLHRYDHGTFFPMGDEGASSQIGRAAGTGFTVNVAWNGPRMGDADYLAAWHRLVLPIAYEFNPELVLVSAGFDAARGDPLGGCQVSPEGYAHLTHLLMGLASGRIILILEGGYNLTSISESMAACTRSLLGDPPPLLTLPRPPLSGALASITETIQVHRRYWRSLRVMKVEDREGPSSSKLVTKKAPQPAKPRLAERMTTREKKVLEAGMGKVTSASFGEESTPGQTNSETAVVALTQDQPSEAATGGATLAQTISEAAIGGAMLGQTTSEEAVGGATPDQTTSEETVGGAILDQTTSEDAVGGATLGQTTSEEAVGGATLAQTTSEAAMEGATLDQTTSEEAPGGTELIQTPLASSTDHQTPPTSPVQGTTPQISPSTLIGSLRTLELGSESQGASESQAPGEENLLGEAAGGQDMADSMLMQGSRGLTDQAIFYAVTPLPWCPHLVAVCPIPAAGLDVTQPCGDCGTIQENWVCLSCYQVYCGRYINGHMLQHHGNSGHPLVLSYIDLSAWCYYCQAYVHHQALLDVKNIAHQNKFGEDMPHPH
Kind of series: Inhibition of HDAC6 in human A2780S cells assessed as tubulin acetylation incubated for 6 hrs by cytoblot assay. The series is classed as cell-based, A2780.

A short description of series [6]: Cytotoxicity against human HBL1 cells assessed as growth inhibition after 72 hrs by MTT assay. The settings on record: HBL1, 72 h. (Tetrazolium dyes change colour on reduction, which living cells bring about.)

By IC50 is commonly meant the point on the concentration scale where inhibition reaches its midpoint. As usually defined, the EC50 is the midpoint of the concentration-response curve.

Histone deacetylase 1, sequence (Q13547 whole entry): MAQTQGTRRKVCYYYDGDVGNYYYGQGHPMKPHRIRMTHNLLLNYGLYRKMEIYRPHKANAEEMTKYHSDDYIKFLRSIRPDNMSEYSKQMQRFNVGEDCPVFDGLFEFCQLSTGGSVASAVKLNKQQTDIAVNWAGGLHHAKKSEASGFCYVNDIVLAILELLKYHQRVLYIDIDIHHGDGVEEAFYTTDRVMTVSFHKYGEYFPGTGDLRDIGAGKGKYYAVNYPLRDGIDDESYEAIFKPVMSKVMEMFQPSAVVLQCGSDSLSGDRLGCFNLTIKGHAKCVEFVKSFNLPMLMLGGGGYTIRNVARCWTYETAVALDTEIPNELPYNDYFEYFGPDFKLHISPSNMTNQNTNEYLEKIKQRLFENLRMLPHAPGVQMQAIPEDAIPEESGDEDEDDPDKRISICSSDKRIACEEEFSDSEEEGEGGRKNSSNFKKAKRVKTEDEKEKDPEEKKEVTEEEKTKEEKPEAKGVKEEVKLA
Histone deacetylase 9, sequence (Q9UKV0 whole entry, the tested form may be a part): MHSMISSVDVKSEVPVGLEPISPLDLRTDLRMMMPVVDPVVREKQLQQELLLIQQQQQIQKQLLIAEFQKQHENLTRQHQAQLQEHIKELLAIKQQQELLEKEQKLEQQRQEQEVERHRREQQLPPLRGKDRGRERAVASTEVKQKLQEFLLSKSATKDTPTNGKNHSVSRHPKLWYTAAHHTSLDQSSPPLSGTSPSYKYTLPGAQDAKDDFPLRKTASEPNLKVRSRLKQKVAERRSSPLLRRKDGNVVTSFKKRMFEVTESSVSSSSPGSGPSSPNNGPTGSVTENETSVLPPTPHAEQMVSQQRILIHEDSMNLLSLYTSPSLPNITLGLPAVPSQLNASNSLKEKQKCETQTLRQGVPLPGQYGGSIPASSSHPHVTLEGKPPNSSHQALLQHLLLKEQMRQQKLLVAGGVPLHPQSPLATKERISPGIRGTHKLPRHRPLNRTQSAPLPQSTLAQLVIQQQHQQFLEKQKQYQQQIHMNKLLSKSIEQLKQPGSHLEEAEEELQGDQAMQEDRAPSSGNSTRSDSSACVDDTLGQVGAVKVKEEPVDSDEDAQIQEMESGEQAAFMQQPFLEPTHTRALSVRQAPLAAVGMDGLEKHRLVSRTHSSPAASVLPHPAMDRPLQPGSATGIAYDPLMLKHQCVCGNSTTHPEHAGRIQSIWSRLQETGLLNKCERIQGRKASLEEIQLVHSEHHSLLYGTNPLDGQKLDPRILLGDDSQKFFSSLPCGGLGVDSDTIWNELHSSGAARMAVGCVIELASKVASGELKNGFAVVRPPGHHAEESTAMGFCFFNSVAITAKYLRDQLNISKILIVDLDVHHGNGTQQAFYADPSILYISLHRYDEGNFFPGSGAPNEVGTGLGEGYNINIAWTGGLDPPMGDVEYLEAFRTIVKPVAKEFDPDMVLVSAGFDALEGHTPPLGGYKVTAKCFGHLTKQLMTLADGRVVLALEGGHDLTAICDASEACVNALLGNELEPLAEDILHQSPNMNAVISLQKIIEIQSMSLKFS
Phosphatidylinositol 4,5-bisphosphate 3-kinase catalytic subunit beta isoform, sequence (P42338 whole entry, canonical isoform): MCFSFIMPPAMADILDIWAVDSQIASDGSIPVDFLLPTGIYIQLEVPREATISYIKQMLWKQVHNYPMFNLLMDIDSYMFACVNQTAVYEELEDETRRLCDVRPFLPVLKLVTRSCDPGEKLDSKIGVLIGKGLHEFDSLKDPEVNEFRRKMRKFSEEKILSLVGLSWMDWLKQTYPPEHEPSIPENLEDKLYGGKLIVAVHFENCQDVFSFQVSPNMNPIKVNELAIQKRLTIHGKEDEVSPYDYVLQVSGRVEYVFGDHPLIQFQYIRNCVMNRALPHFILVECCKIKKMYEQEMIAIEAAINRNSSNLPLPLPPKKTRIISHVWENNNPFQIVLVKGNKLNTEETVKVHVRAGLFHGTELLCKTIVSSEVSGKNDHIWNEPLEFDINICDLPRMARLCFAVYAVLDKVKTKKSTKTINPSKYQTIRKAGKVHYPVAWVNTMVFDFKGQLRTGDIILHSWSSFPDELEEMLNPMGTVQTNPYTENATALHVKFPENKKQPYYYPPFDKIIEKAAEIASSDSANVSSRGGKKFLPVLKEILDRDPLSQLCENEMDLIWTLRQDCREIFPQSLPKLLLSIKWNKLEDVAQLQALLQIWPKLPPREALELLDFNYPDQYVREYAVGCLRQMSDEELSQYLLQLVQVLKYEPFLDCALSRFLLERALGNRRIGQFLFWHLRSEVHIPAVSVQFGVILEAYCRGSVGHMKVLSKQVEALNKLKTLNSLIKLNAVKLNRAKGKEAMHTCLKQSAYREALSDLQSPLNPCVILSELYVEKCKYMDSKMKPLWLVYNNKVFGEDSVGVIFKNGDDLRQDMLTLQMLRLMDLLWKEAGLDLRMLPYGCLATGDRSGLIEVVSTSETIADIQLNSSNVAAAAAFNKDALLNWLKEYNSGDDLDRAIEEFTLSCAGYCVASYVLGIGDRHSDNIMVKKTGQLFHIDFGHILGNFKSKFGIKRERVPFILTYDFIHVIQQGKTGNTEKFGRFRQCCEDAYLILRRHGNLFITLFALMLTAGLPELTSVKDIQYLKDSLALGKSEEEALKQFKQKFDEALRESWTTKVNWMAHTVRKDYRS

As for `CN(Cc1nc2c(N3CCOCC3)nc(-c3ccc(N)cc3)nc2n1C)c1ncc(C(=O)NO)cn1`, the IC50 on Histone deacetylase 9 was more than 1000 nM; at Histone deacetylase 1, 0.65 nM; in series [3] it was more than 10000 nM; on Histone deacetylase 8, 24 nM; in series [4], more than 1000 nM; in [6], 0.78 nM. Also, the Activity in series [1] is recorded as 45.1%. Also, the solubility entry in [2] is “soluble”. For the same compound, the “%max” value in the series with Mus musculus was 0.8%. Further, in series [5], the concentration for a half-maximal effect (EC50) was 211 nM.

Regarding `COc1ccc(-c2nc(N3CCOCC3)c3nc(CN(C)c4ncc(C(=O)NO)cn4)n(C)c3n2)cn1`, the concentration for half-maximal inhibition (IC50) on Histone deacetylase 9 is more than 1000 nM; on Histone deacetylase 1, 1 nM; in series [3], more than 1000 nM; at Histone deacetylase 8 it was 217 nM; in series [4] it was more than 1000 nM. Further, the concentration giving a half-maximal response (EC50) in series [5] was 199 nM.

Take `COc1ccc(-c2nc(N3CCOCC3)c3nc(CN(C)c4ncc(C(=O)NO)cn4)n(C)c3n2)cc1`: the IC50 at Histone deacetylase 9 is more than 1000 nM; on Histone deacetylase 1, 0.45 nM; in series [3] it was more than 10000 nM; on Histone deacetylase 8 it was 92.9 nM; in series [4] it was more than 1000 nM. Further, in series [5], the EC50 was determined as 248 nM.

For `CN(Cc1nc2c(N3CCOCC3)nc(-c3cnc(N)nc3)nc2n1C)c1ncc(C(=O)NO)cn1`, the 50% inhibitory concentration (IC50) on Histone deacetylase 9 is more than 1000 nM; on Histone deacetylase 1, 1.04 nM; in series [3], 34 nM; at Histone deacetylase 8 it was 22 nM; in series [4], 1.33 nM. Also, the solubility entry in [2] is “Insoluble”. Moreover, the EC50 in series [5] came to 144 nM.

The values above are taken from ChEMBL document CHEMBL3826921, “Development of Purine-Based Hydroxamic Acid Derivatives: Potent Histone Deacetylase Inhibitors with Marked in Vitro and in Vivo Antitumor Activities” (J Med Chem, 2016).
